High-throughput results (PubChem)
TAAR1 ag: human TAAR1 agonism. CHO RD-HGA16 TAAR1, Fluo-8 calcium fluorescence; vehicle wells 0%, saturating PEA agonist 100%. activation, % at 3 µM. actives 0.99% (n = 360,000). AID 624467;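 active means activation above the mean activation of all test compounds in the run plus 3 SD, cut at about 38% in these data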
Target sequence (Q96RJ0 whole entry, looked up): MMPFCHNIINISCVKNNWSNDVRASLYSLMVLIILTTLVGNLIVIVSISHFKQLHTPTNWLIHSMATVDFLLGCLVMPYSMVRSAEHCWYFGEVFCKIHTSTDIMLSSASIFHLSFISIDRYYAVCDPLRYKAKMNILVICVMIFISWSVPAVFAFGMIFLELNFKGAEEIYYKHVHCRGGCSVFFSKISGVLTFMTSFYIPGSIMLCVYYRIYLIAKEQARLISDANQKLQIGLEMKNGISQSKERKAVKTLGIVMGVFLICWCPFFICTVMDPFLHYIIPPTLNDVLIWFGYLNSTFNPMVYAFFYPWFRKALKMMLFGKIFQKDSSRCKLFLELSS
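Benchmarks: low control DMSO, high control PEA (EC100); System: CHO RD-HGA16 cells carrying human TAAR1 plus Gα16; Detection: Fluo-8 fluorescence, 5 s baseline then 140 s kinetic read; Schedule: 17-24 h plating, Fluo-8 75 min 37 °C, 30 min RT; Read-out basis: % activation from peak over basal fluorescence ratio, DMSO-to-PEA scaled.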
GPR7 antagonist: blocks human GPR7 receptor signaling; AID 1861; GPR7-expressing cells, fluorescence antagonist assay; inhibition, % at 4.4 µM; P48145; actives 1.1% (n = 290,000); in the data active means inhibition above about 16%, passing the limit was not always enough;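 further: cells stimulated with the agonist NPW; 0% = agonist with vehicle and 100% = vehicle without agonist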
Target sequence (P48145 whole entry, looked up): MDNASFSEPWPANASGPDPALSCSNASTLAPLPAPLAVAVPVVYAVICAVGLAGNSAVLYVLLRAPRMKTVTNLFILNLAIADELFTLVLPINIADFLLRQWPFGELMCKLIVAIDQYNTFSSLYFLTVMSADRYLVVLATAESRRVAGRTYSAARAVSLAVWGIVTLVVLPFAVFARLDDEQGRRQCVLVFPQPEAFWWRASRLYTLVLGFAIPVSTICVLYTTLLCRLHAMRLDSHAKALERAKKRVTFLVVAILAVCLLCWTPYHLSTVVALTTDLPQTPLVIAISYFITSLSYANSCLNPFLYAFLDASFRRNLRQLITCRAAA
CHO parental Ca: counter-screen: ATP calcium response change in parental CHO cells. inhibition, % at 5.6 µM. AID 463079. parental CHO-K1, ATP-induced calcium, Fluo-8 fluorescence. actives 0.63% (n = 330,000);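 active means inhibition above that plate's mean sample inhibition plus 3 SD, cut at about 26% in these data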;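 further: 0% = ATP-challenged DMSO wells and 100% = DMSO wells without ATP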
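Material: parental CHO cells / Compound: single nominal dose of 5.6 µM per compound / Signal: Fluo-8 fluorescence / Replicates: singlicate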
TAAR1 antag: antagonists of human TAAR1 | Q96RJ0 | CHO RD-HGA16 TAAR1, Fluo-8 calcium fluorescence, antagonist | inhibition, % at 3 µM | actives 1.5% (n = 360,000);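 active means inhibition above a per-plate cutoff, the mean inhibition of test compounds on that plate plus 3 SD, cut at about 49% in these data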;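 further: 0% = DMSO plus EC80 beta-PEA response and 100% = DMSO alone without agonist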
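Assay system: CHO-derived RD-HGA16 cells stably expressing human TAAR1 plus Gα16. Timing: 140 s kinetic read after compound, 140 s after agonist. Technique: kinetic Fluo-8 calcium fluorescence measurement. Measure: % inhibition of agonist calcium response.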
OX1R antag-1: blocks the human orexin 1 receptor; O43613; OX1R-expressing cells, FRET antagonist read-out; inhibition, % at 6.6 µM; actives 1.8% (n = 330,000); AID 485270; in the data active means inhibition mostly above about 38%, no sharp cut-off; inactive means mostly below about 40%;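 further: 0% = agonist challenge alone and 100% = reference antagonist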
OX1R antag-2: blocks the human orexin 1 receptor | O43613 | CHO/OX1R cells, Fluo-8 calcium fluorescence, orexin A | actives 0.43% (n = 330,000) | AID 434989 | inhibition, % at 5 µM;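 active means inhibition above its plate's threshold, mean inhibition of all tested compounds on the plate plus 3 SD, cut at about 37% in these data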;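 further: 0% = orexin A challenge wells and 100% = SB-334867-A antagonist wells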
nonsel antag count: counter-screen for TAAR1 antagonists: nonselective antagonists. shares compounds with TAAR1 antag. actives 77% (n = 2,400). inhibition, % at 3 µM. counterscreen cell line, calcium fluorescence, antagonist mode. AID 651780; in the data active means inhibition above about 22%;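 further: CHO-Ga16 host cells stimulated with ATP at an EC80 level; 0% = agonist EC80 plus vehicle and 100% = vehicle without agonist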
TAAR1 ant conf: confirmation of human TAAR1 antagonists. inhibition, % at 3 µM. actives 40% (n = 2,400). AID 651785. TAAR1-expressing cells, fluorescence antagonist read-out. shares compounds with TAAR1 antag; in the data active means inhibition above about 49%;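 further: CHO-Ga16 host cells challenged with agonist PEA near its EC80; 0% = agonist at EC80 plus vehicle and 100% = vehicle with no agonist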
Ga16 nonsel ag: counter-screen for TAAR1 antagonists: nonselective Ga16 agonists; shares compounds with TAAR1 antag; Ga16-expressing cells, calcium fluorescence, agonist counterscreen; activation, % at 3 µM; actives 18% (n = 2,400); AID 651953; in the data active means activation above about 12%;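 further: 0% = vehicle wells and 100% = saturating stimulus response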
TAAR1 ag counter: counter-screen for human TAAR1 antagonists: TAAR1 agonists | actives 2% (n = 2,400) | hTAAR1 cell line, fluorescence activation, agonist mode | AID 651955 | shares compounds with TAAR1 antag | activation, % at 3 µM; in the data active means activation above about 37%;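 further: CHO cells stably expressing TAAR1 with calcium dye readout; 0% = DMSO vehicle and 100% = full agonist response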
An asterisk follows results filed as active; . = no result shown. Shown are actives, neighbours in structure and some others; about 4.6% of the full set was active somewhere.

SMILES	TAAR1 ag	GPR7 antagonist	CHO parental Ca	TAAR1 antag	OX1R antag-1	OX1R antag-2	nonsel antag count	TAAR1 ant conf	Ga16 nonsel ag	TAAR1 ag counter
CC(C)C[C@H]1COc2cccc(N3CCCC3)c2S(=O)(=O)N1	-1	.	.	-21	.	.	.	.	.	.
Cc1onc(-c2c(F)cccc2Cl)c1C(=O)Nc1cccc(S(=O)(=O)N2CCOCC2)c1	14	.	-11	50*	14	4	26*	39	8	11
CC(C)COc1ccc(CNC(=S)NCc2ccccc2)cc1	18	-3	-30	15	2	29	.	.	.	.
COc1ccc(S(=O)(=O)Nc2ncccn2)cc1	-3	-4	4	105*	9	-18	3	-1	1	1
O=C(Nc1ccc(CN2CCOCC2)cc1)c1cccc(-c2cc3ccccc3oc2=O)c1	15	-12	-15	64*	9	-21	27*	47	9	6
COc1ccc(C(=O)Nc2cccc(NC(=O)c3cccs3)c2)cc1OC	16	-13	-13	62*	75*	2	26*	29	7	3
CC(=O)CCc1ccc(OCC(=O)Nc2cccc(S(=O)(=O)N(C)c3ccccc3)c2)cc1	10	.	.	74*	.	.	35*	52*	11	8
Fc1ccc2cc(C3=CCCCC3)ncc2c1	-1	.	.	-1	.	.	.	.	.	.
CN1CCC(CO)(Cc2ccccc2)CC1	1	-15	1	-7	10	5	.	.	.	.
O=C(C(=O)N(C1CCCCC1)C1CCCCC1)c1ccccc1	0	.	.	1	.	.	.	.	.	.
O=C(COc1ccccc1Cl)Nc1ccc2oc(=O)ccc2c1	0	13	-8	-4	11	-14	.	.	.	.
CC1(c2nnc(-c3ccc(Cl)cc3)o2)CC(c2c(Cl)cccc2Cl)=NO1 (stereo not drawn)	15	.	-40	56*	28	-22	23*	32	7	8
O=C(Nc1c(-c2ccccc2)[nH][nH]c1=O)c1cccs1	0	.	.	-8	.	.	.	.	.	.
NS(=O)(=O)c1ccc(NC(=O)/C(=C/c2ccncc2)NC(=O)c2ccccc2)cc1	2	-2	3	-21	0	1	.	.	.	.
CC(C)(C)c1ccc(SC2=C[C@@]3(O)CC[C@@H](O)[C@@](Sc4ccc(C(C)(C)C)cc4)(C2=O)[C@H]3O)cc1	4	.	.	73*	.	.	33*	40	2	-2
O=C(Nc1ccc(S(=O)(=O)N2CCCCC2c2cccnc2)cc1)c1ccccc1F (stereo not drawn)	12	7	-10	56*	39	-10	27*	34	10	9
Cc1ccc(OCCOCCN2CCN(C)CC2)c(C(C)(C)C)c1	5	-6	-9	-15	9	2	.	.	.	.
O=C(N/N=C/c1sc(=O)n(Cc2ccc(Br)cc2)c1Cl)c1ccco1	27	10	-7	81*	16	-6	39*	77*	17*	27
Cc1cc(Cl)c(OCCOCCN2CCCCC2)c(Br)c1	3	-10	-12	5	20	-17	.	.	.	.
Cc1noc(C)c1S(=O)(=O)N1CCCc2nc(-c3ccccc3)ccc21	0	.	.	-1	.	.	.	.	.	.
O=C1NC[C@H](CCCCN2CCN(CCC3CCCCC3)C(=O)C2=O)N(CCc2ccc(O)cc2)C1=O	5	.	.	-12	.	.	.	.	.	.
Cc1cc(/C=N/NC(N)=S)c(C)n1-c1ccc(Br)cc1	2	11	-15	95*	10	-4	15	92*	12*	17
Nc1ccn(CCCN2CCN(C(=O)C3CC3)CC2)c(=O)n1	1	.	.	-9	.	.	.	.	.	.
O=C(NCc1cccc(Br)c1)c1cc(-c2ccccc2)nn1CC1CC(c2cccnc2)=NO1 (stereo not drawn)	16	.	-17	56*	14	-19	21*	29	4	1
COC(=O)Cc1nnn2c1[C@H](C)[C@H](c1ccccc1Br)OC[C@H](C)C2	-2	.	.	-4	.	.	.	.	.	.
SMILES	TAAR1 ag	GPR7 antagonist	CHO parental Ca	TAAR1 antag	OX1R antag-1	OX1R antag-2	nonsel antag count	TAAR1 ant conf	Ga16 nonsel ag	TAAR1 ag counter
Cc1cc(C)nc(NC(=NCCc2c[nH]c3ccccc23)NC(=O)c2ccco2)n1	13	-7	-13	68*	45	0	28*	53*	7	6
O=C(Nc1ccc(Br)cc1)c1cc([N+](=O)[O-])cc([N+](=O)[O-])c1	11	-7	6	11	28	-12	.	.	.	.
CC(OC(=O)COc1ccc(Nc2ccccc2)cc1)C(=O)N(C)c1ccccc1 (stereo not drawn)	5	.	-4	73*	38	-13	30*	43	8	2
Cc1cc2nc(C(C)(C)C)c(Cc3ccccc3C(F)(F)F)n2c(C)c1Br	11	.	.	-18	.	.	.	.	.	.
CN1C(=O)C(C)(C)c2cc(S(=O)(=O)N3CCC(C(=O)NCc4ccccc4Cl)CC3)ccc21	-1	-4	-10	11	40	-26	.	.	.	.
Cc1ccc(C)c(N2CCN(C(=O)CCS(=O)(=O)c3ccc4c(c3)NC(=O)CO4)CC2)c1	18	3	57*	85*	24	66*	43*	57*	15*	13
NS(=O)(=O)c1ccc(NC(=O)CN2CCN(S(=O)(=O)c3ccc(F)cc3)CC2)cc1	1	-6	-2	-1	-3	-4	.	.	.	.
O=C(c1cccc(C(=O)N2CCN(c3ccccc3F)CC2)c1)N1CCN(c2ccccc2F)CC1	11	4	-12	68*	9	-18	27*	36	9	5
COc1ccc(O)c(/C=N/NC(=S)NCCc2ccccc2)c1	22	-21	0	54*	20	-17	27*	57*	15*	44*
C[C@H]1CN(C(=O)OC(C)(C)C)CCN1c1ccc(Br)c(C#N)c1	0	.	.	52*	.	.	38*	45	11	14
